Reference: ChEMBL document CHEMBL4513216, “Probing the Open Global Health Chemical Diversity Library for Multistage-Active Starting Points for Next-Generation Antimalarials” (ACS Infect Dis, 2020)

Test: Toxicity liver stage against HepG2, at 10uM
Format: cell-based
Parameters: test concentration 10 uM, cell line HepG2-A16-CD81EGFP
Conditions: human, HepG2-A16-CD81EGFP cells; read-out: INHIBITION
Summary of the method: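 Uninfected HepG2-A16-CD81EGFP cells, 3 × 10^3 per well, 1536-well, plated on prespotted compound at 10 μM final, parasite-free screening media added to match infected plates; puromycin 10 μM positive, DMSO 0.5% negative; run in parallel with 48 h PbLuc assay at 37 °C, 5% CO2; viability by CellTiter-Glo luminescence, normalized to controls.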

Row | Structure (SMILES) | cytotoxicity at 10 µM [%]
1 | O=C(CCCN1CCCCC1)NC(C(=O)O)c1ccc(Cl)cc1 (stereo not given) | -2.33
2 | COc1ccc2cc(C(=O)NCCc3nc(C)no3)[nH]c2c1 | 9.63
3 | O=C(NC1CC1)c1ccc2ccc(N3CCN(CC4CC4)CC3)n2c1 | 1.26
4 | CC(=O)Nc1ccccc1Sc1nc(Br)nn1C | -1.05
5 | CC(CNC(=O)c1c[nH]nn1)Oc1cccc(Br)c1 (stereo not given) | -10.3
6 | CC(C)Cc1noc(CN2CCCN(C(=O)c3cccc(Cl)c3)CC2)n1 | -2.34
7 | Cc1cn[nH]c1C1CCCCN1C(=O)CCc1ccc(F)cc1 (stereo not given) | 1.52
8 | COc1ccc(-c2cc(CN)nc3ccnn23)cc1 | -5.75
9 | O=C(Cn1cccc1)NCC1CCN(Cc2cc3ccccc3[nH]2)C1 (stereo not given) | 12.6
10 | CCn1cc(S(=O)(=O)N2CCN(C(=O)c3cc(Br)cs3)CC2)c(C)n1 | 2.73
11 | CCCS(=O)(=O)N1CCC(NC(=O)c2cc(CC)c(C)s2)CC1 | -4.61
12 | CC(C)(C)OC(=O)N1CSC[C@@H]1C(=O)NCc1ccc(C#N)cc1 | 11.6
13 | CC(=O)N[C@@H]1CN(Cc2ccc(F)cc2F)C[C@H]1c1ccc(C)o1 | 6.39
14 | O=c1[nH]nc2nc(N3CCOCC3)ccn12 | -5.08
15 | O=C(O)c1cc(S(=O)(=O)Nc2ccc(F)cc2Cl)cc2c1OCCO2 | -8.12
16 | Cc1ccc(N2CCO[C@H]3CN(Cc4ccc(F)cc4)C[C@H]32)nn1 | -88.6
17 | O=C(O)C1CCN(c2ccc(Sc3ccc(Br)cc3)nn2)CC1 | 9.14
18 | COC(=O)c1cc(NC2CCN(CC(F)(F)F)C2=O)ccc1C (stereo not given) | -0.812
19 | O=C(c1csc(-c2cnccn2)n1)N1CCCC1Cn1cccn1 (stereo not given) | -7.35
20 | COc1nccnc1N1CCC2(CC1)[C@H](O)C[C@@H]2OCCN(C)C | 4.56
21 | Cc1nn(C)c(Oc2cccc(F)c2)c1NC(=O)C1CCCO1 (stereo not given) | -7.64
22 | COc1ccc(OC2CCN(C(=O)C(C)Cn3cccn3)CC2)cc1 (stereo not given) | 5.43

Row | Structure (SMILES) | cytotoxicity at 10 µM [%]
23 | COc1ccc(S(=O)(=O)C(C)C(=O)NCCOc2cccc(C)c2)cc1 (stereo not given) | -2.24
24 | CNC(=O)N1CCC2(CC1)C(=O)N(C)c1c(F)cccc12 | -5.86
25 | Cc1cc(CN(C)Cc2cc3c(cc2OC(F)F)OCO3)on1 | 0.658
26 | Clc1cccc(C(NCc2ncc[nH]2)c2ccccn2)c1 (stereo not given) | 0.863
27 | Cn1nccc1CNC(=O)Cn1nc(C(F)(F)F)cc1C1CC1 | -6.36
28 | Cc1nc(N2CCCC(OCc3ccccn3)C2)c2c(C)noc2n1 (stereo not given) | 0.622
29 | COc1ccc(CCC2CCCCN2)cc1 (stereo not given) | -9.83
30 | Cc1cc(NC(C)Cc2cccnc2)n2nccc2n1 (stereo not given) | 3.01
31 | COCCNC(=O)c1ccccc1-n1cc(CN)cn1 | -23.6
32 | Cn1ccnc1N1CCN(C(=O)Cc2ccc(F)cc2)CC1 | 4.73
33 | c1ncn(CC2CN(Cc3nc(C4CC4)no3)CCO2)n1 (stereo not given) | -8.45
34 | CCOC(C)C(=O)Nc1ccc2c(ccn2CC)c1 (stereo not given) | 0.877
35 | COc1cc(Cl)c(CN2CCC(C(N)=O)C2)cc1Cl (stereo not given) | -2.4
36 | Cc1ncccc1C(=O)Nc1cccc(Cn2ccccc2=O)c1 | 3.06
37 | Cc1ccc(NC(=O)NCC2CCS(=O)(=O)C2)cc1Cl (stereo not given) | 6.93
38 | CC1(C)CC(=O)N(CC(=O)Nc2ccon2)c2ccccc21 | -3.43
39 | c1cc(-c2noc(C3CCC3)n2)cc(N2CCCCC2)n1 | -1.39
40 | CCCOc1ccc(Cl)cc1C(=O)N1CCC(n2cncn2)CC1 | 2.93
41 | O=S(=O)(NC1=NCN(CCc2cccs2)CN1)c1ccc(F)cc1 | -1.01
42 | COc1ccccc1OC1CN(C(=O)C2CNCC(=O)N2)C1 (stereo not given) | 5.46
43 | O=C1CC(N2CCN(c3ccccc3O)CC2)C(=O)N1Cc1cccs1 (stereo not given) | -0.872
44 | Cc1ccccc1S(=O)(=O)N1CCc2c(ncnc2N(C)C)C1 | -16.6

Row | Structure (SMILES) | cytotoxicity at 10 µM [%]
45 | Nc1nc(CCC(=O)N2C[C@H](c3ccccc3)[C@@H](N)C2)cs1 | 4.49
46 | Cc1cscc1-c1nc(C2CCOC2)no1 (stereo not given) | 8.4
47 | O=C1OCCN1CC(=O)N1C[C@@H]2CC[C@H]1CN(C(=O)c1ccccn1)C2 | 13.5
48 | c1coc(-c2nc3c(c(N4CCCN5CCC[C@H]5C4)n2)CCNCC3)c1 | -9.88
49 | Cn1ccc(C(=O)N2C[C@@H]3CN(CC4CC4)CCO[C@@H]3C2)n1 | 14.9
50 | CN(CCc1ccccn1)c1cc(N2CCCCC2)ncn1 | 3.61
51 | Cc1ccc(F)c(S(=O)(=O)N2CCCC2c2ccncc2)c1 (stereo not given) | 10.6
52 | O=C(CO)N1CC[C@@H](N2CCN(c3ccccc3F)CC2)[C@H](O)C1 | -46
53 | CN(C)c1nc2c(c(N3CCC4(CC3)CNC(=O)C4)n1)CCCC2 | 0.995
54 | CN(C)c1ccc(NC(=O)N2CCCC2c2ccsc2)cn1 (stereo not given) | -7.81
55 | CCCc1nc(C)c(C(=O)NCCNc2ncccc2C#N)s1 | -19.5
56 | COc1ccc(/C=C/CN2CCCC3(C2)CN(C)C(=O)O3)cc1 (stereo not given) | -2.67
57 | CCN(C)C[C@@H]1CN(Cc2cnc3c(S(C)(=O)=O)cnn3c2)C[C@@H]1CO | -4.99
58 | CN(C(=O)CCN1CCCC1=O)c1cc(C#N)c2ccccc2n1 | 3.33
59 | Cn1ccc(NC(=O)Cc2cccc(F)c2)n1 | 1.44
60 | CCSc1nnc(N(CCC#N)CCC#N)s1 | 4.91
61 | CCN(CC1CCOC1)C(=O)c1ccc(N(C)C)cc1F (stereo not given) | 3.54
62 | Cc1ccc(C(=O)N2C[C@@H](OCc3cccnc3)[C@H]3OCCC[C@@H]32)o1 | -2.52
63 | COC[C@]1(O)CCN(C(=O)c2ccc(CN(C)C)o2)CC1(C)C | 4.35
64 | COCCC1COC2(CCN(C(=O)c3ccncc3)CC2)C1 (stereo not given) | -74.9
65 | CC(C)SCCn1ccc2[nH]c(=O)c(C#N)cc2c1=O | 3.18
66 | CCc1noc(CNCC2CCCN2c2cccnn2)n1 (stereo not given) | 2.11

Row | Structure (SMILES) | cytotoxicity at 10 µM [%]
67 | Cc1ccc(C(=O)Nc2nnc(C3CC3)s2)c(-n2cnnn2)c1C | 12.3
68 | Cc1ccc(N2CCO[C@H]3CN(Cc4cccs4)C[C@H]32)nn1 | -75.6
69 | Cc1nc(CNCc2cccnc2Oc2ccc(C)c(F)c2F)c[nH]1 | 6.87
70 | CCCc1ncc(CN(CCOC)Cc2cccs2)cn1 | -0.683
71 | Cc1ccc(CN2Cc3c(C(=O)N(C)C)nn(C)c3C2)s1 | -12.6
72 | CS(=O)(=O)N1C[C@H]2N(c3ncccn3)CCC[C@@]2(C(=O)NCC2CC2)C1 | -110
73 | O=C(CN1CCOCC1)Nc1cc(C(F)(F)F)ccc1-n1cccc1 | 8.32
74 | COCC(=O)Nc1ccc(-c2noc([C@@H]3CCCN3C(C)C)n2)cn1 | 0.994
75 | CC(C)N1CCC2(CC1)C[C@@H](O)[C@H](c1ccccc1)NC2=O | -16.7
76 | O=S1(=O)C[C@@H]2[C@H](C1)N(Cc1nc3ccccc3[nH]1)CCN2CC1CC1 | -133
77 | CN(c1cccnn1)[C@@H]1CC[C@@H]2CN(Cc3cccc(C(=O)O)c3)C[C@@H]21 | 6.17
78 | CC(NC(=O)C1=NN(C)C(=O)CC1)c1ccc(Cl)cc1 (stereo not given) | -20.7
79 | Cn1cccc1C(=O)N1C[C@@H]2CC[C@H]1CN(Cc1cscn1)C2 | 2.9
80 | CC(C)NC(=O)Nc1cccc2c1CCN(S(C)(=O)=O)C2 | -8.59
81 | Cc1nc(CNC(C(=O)N2CCOCC2)c2ccccc2)cs1 (stereo not given) | 7.33
82 | Cc1oc(NC(=O)C(C)N2CCN(CCO)CC2)c(C#N)c1C (stereo not given) | -13.6
83 | Cn1c(=O)ccn(CC(=O)N2CCCC(n3cccn3)C2)c1=O (stereo not given) | -8.92
84 | CCC(C)(C)NC(=O)C[S+]([O-])Cc1csc(C2CCCC2)n1 (stereo not given) | -41.3
85 | O=c1ccc(-n2ccnc2)nn1CCNS(=O)(=O)c1ccc(Br)cc1 | -7.21
86 | CCN1CCOC(CNCc2ccccc2OCc2ccccn2)C1 (stereo not given) | -10.1
87 | COC(=O)C(C)NC(=O)CSCc1nc(O)c2cc(C(C)C)sc2n1 (stereo not given) | 10.2
88 | O=C(Nc1cccnc1)NC(CCCO)c1ccccc1 (stereo not given) | -4.4

Row | Structure (SMILES) | cytotoxicity at 10 µM [%]
89 | Cc1cc(CSCc2cc(C)on2)on1 | 6.42
90 | CC(CNCc1ccc(Cl)cc1)Oc1ccccn1 (stereo not given) | 5.01
91 | CCN(Cc1cnn(C)c1)C[C@H]1CC[C@@H](Cc2cccc(C#N)c2)O1 | 0.194
92 | COC(=O)c1ccc(NC(=O)CNCc2ccco2)cc1 | -12
93 | Cc1noc(C)c1CN1CCc2ncnc(-c3ccoc3)c2CC1 | -92
94 | Cn1cc(C2=NOC(C(=O)NC3(c4ccccc4F)CCCC3)C2)cn1 (stereo not given) | -0.269
95 | Cc1cc(F)ccc1OC1(C(=O)O)CCN(Cc2cccnc2)CC1 | 1.87
96 | CCOc1ccc(C(=O)N(Cc2cnn(C)c2)C(C)C)cc1OCC | -8.4
97 | CN(c1nc(Cn2cc(Br)ccc2=O)cs1)C1CC1 | 8.34
98 | Cc1nc(N)sc1C(=O)N1CCC(C(O)Cc2ccccc2)CC1 (stereo not given) | 2.29
99 | CCc1ccc(NS(=O)(=O)C=c2[nH]c(=O)n3cccc3c2=O)cc1 | 8.45
100 | CCCC1C=CCN1C(=O)c1cc(COc2ccccc2)[nH]n1 (stereo not given) | 9.8
101 | CCn1nc(C)c(CCn2ccnc2-c2cc3n(n2)CCNC3)c1C | 5.15
102 | CCn1cc(CN2CCCN(C(=O)c3cccc(C#N)c3)CC2)cn1 | 0.893
103 | N#CCSCCCN1CCCC(C(=O)N2CCCCCC2)C1 (stereo not given) | 4.01
104 | O=C(c1ccc(Br)o1)N1CCCCC1Cn1cccn1 (stereo not given) | -5.31
105 | CC(C)(C)c1cc(=O)[nH]c(C2(N)CCCCC2)n1 | 16.5
106 | CN(Cc1cc(Br)cn1C)C(=O)Cc1cccnc1 | -4.18
107 | CN1CC[C@@H]2OC[C@H](C(=O)N(C)Cc3ccccn3)C[C@@H]2C1 | -98
108 | CC(NC(=O)COCC(F)(F)F)c1nnc2n1CCCCC2 (stereo not given) | -12.3
109 | COCCNC(=O)NC(c1ccccc1)c1ccccc1OC (stereo not given) | -0.238
110 | CN(C)C(=O)N1CCCC(C(=O)N(C)Cc2cnc(N)nc2)C1 (stereo not given) | -2.81
